Calls of active or inactive are those of the source.
Columns and labels:
[1] = target: Voltage-gated inwardly rectifying potassium channel KCNH2 (Homo sapiens, UniProt Q12809); assay: Inhibition of human Erg by patch clamp assay
[2] = target: Histamine H3 receptor (Rattus norvegicus, UniProt Q9QYN8); assay: Displacement of [3H]NAMH from rat histamine H3 receptor expressed in CHO cells; assay type: cell-based
Procedure, shortened: (§1)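 Radioligand displacement of [³H]NAMH from membranes isolated from CHO cells transfected with cloned human H₃ or rat H₃ receptors.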

[3] = Oral bioavailability in rat at 5 mg/kg; assay type: ADME, organism-based; conditions: in vivo
Procedure, shortened: (§2)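 Rat PK: iv dose with vehicle 3% DMSO, 30% solutol, 67% phosphate buffered saline. Oral 5 mg/kg dose with vehicle 50% Tween 80, 40% propylene carbonate, 10% propylene glycol.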

[4] = target: T1, Histamine H3 receptor (Homo sapiens, UniProt Q9Y5N1); assay: Displacement of [3H]NAMH from human histamine H3 receptor expressed in CHO cells; assay type: cell-based; procedure, shortened: as §1
T1 sequence (Q9Y5N1 whole entry): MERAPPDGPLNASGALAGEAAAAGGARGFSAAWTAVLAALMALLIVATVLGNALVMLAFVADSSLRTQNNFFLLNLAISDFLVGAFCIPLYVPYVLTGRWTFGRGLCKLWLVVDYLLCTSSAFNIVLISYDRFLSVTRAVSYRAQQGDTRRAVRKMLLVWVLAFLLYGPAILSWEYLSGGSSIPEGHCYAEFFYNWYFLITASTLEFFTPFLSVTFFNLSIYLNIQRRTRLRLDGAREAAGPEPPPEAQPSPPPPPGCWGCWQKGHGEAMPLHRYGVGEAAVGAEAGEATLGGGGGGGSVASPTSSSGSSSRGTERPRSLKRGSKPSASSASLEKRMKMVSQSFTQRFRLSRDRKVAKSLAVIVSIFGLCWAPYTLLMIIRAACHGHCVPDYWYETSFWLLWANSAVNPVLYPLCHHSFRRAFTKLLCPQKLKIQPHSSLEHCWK

[5] = Half life in rat at 1 mg/kg, iv; assay type: ADME, organism-based; set-up: dose 1 mg/kg, route intravenous; conditions: in vivo; procedure, shortened: as §2
[6] = Half life in rat liver microsomes; assay type: ADME, Microsome
[7] = species: Homo sapiens; assay: Selectivity for human histamine H3 receptor over human histamine H4 receptor
Procedure, shortened: (§3)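 The hH3 side comes from displacement of [³H]NAMH binding in membranes from CHO cells transfected with cloned human H3 receptor. Human H1, H2 and H4 receptors were tested in an outsourced receptor selectivity profiling screen (LeadProfiler/Spectrum). The value is the fold-selectivity of hH3 over each subtype.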

[8] = system: Rattus norvegicus; assay: Effect on sleep-awake cycle in EEG/EMG rat model assessed as maximal cumulative wake surplus time at 30 mg/kg, ip after 7 hrs relative to control; assay type: functional; conditions: route intraperitoneal
Procedure, shortened: (§4)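 Rats surgically implanted for chronic EEG and EMG recording. Wake, slow-wave sleep and REM sleep scored by standard criteria. Doses spanned […]–30 mg/kg ip, given during the normal quiet (lights-on) period, with a vehicle group as control. Cumulative wake time taken as AUC over time after dosing. Statistics by ANOVA.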

[9] = target: Cytochrome P450 3A4 (Homo sapiens, UniProt P08684); assay: Inhibition of CYP3A4; assay type: ADME
Sequence of Cytochrome P450 3A4 (P08684 whole entry): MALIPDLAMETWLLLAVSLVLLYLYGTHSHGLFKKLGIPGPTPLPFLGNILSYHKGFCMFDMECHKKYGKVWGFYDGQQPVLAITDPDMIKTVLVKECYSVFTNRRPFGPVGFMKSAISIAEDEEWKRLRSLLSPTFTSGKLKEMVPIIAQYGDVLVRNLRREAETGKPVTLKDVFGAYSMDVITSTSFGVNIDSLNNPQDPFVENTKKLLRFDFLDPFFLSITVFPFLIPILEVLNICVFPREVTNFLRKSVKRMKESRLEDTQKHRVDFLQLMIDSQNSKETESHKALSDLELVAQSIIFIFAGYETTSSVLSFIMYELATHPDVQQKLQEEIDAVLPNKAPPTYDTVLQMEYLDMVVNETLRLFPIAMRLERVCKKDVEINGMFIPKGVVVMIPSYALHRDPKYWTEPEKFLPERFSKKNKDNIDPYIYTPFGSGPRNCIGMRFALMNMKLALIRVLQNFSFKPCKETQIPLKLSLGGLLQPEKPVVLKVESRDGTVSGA

[10] = Clearance in rat at 1 mg/kg, iv; assay type: ADME, organism-based; set-up: dose 1 mg/kg, route intravenous; conditions: in vivo; procedure, shortened: as §2
[11] = target: Cytochrome P450 2C19 (Homo sapiens, UniProt P33261); assay: Inhibition of CYP2C19; assay type: ADME
Sequence of Cytochrome P450 2C19 (P33261 whole entry): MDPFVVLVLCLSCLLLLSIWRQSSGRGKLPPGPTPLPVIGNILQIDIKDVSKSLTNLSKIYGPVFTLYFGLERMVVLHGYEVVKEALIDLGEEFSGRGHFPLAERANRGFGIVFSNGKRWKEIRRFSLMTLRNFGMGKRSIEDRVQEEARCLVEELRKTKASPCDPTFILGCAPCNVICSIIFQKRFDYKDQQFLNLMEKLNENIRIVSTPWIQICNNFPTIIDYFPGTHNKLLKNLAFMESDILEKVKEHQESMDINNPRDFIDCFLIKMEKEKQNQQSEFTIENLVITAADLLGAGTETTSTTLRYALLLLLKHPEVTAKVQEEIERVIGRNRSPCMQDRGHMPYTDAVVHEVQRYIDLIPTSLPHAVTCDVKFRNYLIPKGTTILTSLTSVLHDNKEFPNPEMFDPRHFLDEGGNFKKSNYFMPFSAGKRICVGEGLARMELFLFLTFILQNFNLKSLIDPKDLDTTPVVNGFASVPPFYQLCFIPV

[12] = system: Rattus norvegicus; assay: Effect on sleep-awake cycle in EEG/EMG rat model assessed as wake surplus at 30 mg/kg, ip up to 22 hrs; assay type: functional, organism-based; set-up: dose 30 mg/kg; procedure, shortened: as §4
[13] = system: Rattus norvegicus; assay: Effect on sleep-awake cycle in EEG/EMG rat model assessed as wake promotion time at 1 mg/kg, ip after 4 hrs (reference value: 80 +/- 5 mins); assay type: functional; conditions: route intraperitoneal; procedure, shortened: as §4
[14] = target: T2, Cytochrome P450 1A2 (Homo sapiens, UniProt P05177); assay: Inhibition of CYP1A2; assay type: ADME
T2 sequence (P05177 whole entry): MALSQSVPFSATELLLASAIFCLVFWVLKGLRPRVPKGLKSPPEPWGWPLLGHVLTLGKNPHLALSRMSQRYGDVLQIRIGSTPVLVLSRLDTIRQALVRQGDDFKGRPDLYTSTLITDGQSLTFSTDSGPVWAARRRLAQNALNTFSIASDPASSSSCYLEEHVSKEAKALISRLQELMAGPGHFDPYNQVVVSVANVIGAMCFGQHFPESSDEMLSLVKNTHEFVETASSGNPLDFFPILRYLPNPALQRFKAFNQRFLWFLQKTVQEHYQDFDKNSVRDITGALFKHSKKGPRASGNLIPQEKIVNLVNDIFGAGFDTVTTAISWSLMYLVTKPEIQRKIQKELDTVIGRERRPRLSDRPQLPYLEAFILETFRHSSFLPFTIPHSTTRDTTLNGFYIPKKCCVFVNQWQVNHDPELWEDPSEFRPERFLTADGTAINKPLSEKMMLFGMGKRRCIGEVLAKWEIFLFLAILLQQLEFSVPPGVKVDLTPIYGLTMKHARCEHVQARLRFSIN

[15] = system: Rattus norvegicus; assay: Inhibition of RAMH-induced dipsogenia in ip dosed rat; assay type: functional
[16] = target: Cytochrome P450 2C9 (Homo sapiens, UniProt P11712); assay: Inhibition of CYP2C9; assay type: ADME
Sequence of Cytochrome P450 2C9 (P11712 whole entry): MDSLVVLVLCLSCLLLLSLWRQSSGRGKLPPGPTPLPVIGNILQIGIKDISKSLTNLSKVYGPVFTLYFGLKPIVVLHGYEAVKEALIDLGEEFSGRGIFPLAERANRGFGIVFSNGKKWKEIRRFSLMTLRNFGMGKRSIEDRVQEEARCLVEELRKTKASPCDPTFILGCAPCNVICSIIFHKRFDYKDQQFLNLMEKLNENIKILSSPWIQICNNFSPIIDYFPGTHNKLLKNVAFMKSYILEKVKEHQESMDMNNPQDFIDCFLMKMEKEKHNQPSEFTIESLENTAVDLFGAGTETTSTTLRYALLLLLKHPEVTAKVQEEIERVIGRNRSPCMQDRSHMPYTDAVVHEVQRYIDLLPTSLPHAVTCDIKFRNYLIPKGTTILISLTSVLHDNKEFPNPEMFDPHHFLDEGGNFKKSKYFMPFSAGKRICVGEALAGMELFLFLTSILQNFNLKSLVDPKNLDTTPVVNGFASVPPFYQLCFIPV

[17] = Half life in human liver microsomes; assay type: ADME, Microsome
[18] = Plasma protein binding in human; assay type: ADME, cell-free; conditions: read-out: PPB
[19] = target: Cytochrome P450 2D6 (Homo sapiens, UniProt P10635); assay: Inhibition of CYP2D6; assay type: ADME
Sequence of Cytochrome P450 2D6 (P10635 whole entry): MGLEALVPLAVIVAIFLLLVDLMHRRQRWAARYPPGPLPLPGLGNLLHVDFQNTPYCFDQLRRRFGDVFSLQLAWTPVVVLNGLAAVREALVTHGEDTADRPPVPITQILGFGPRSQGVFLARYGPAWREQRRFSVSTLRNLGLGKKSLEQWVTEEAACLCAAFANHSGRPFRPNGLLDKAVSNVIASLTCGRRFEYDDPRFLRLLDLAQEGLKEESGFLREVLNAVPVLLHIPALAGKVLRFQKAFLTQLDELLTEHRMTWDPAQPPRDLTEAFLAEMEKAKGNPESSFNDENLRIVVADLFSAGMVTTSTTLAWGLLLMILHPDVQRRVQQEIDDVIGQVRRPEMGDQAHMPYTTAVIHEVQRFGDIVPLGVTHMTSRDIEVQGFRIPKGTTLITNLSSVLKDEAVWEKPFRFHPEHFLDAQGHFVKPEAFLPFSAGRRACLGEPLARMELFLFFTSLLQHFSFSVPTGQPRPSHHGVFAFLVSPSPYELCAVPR

[20] = target: Sodium-dependent dopamine transporter (Homo sapiens) (UniProt Q01959); assay: Inhibition of DAT at 10 uM
Sequence of Sodium-dependent dopamine transporter (Homo sapiens) (Q01959 whole entry): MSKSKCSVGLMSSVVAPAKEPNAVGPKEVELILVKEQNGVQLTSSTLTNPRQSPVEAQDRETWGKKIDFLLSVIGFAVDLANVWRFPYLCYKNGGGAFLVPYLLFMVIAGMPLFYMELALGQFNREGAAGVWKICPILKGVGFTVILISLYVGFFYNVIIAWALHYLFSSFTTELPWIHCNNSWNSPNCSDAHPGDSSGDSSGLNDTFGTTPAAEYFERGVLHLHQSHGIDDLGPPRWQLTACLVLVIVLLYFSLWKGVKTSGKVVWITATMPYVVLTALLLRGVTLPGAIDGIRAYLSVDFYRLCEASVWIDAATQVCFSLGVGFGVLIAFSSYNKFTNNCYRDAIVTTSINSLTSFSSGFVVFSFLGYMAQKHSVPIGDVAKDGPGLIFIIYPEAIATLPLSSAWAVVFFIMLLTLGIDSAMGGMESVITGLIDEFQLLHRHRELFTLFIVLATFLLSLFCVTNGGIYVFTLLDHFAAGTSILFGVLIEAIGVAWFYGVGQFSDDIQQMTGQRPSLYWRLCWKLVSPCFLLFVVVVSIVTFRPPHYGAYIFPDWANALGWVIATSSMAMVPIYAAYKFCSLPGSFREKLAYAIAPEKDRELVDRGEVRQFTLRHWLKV

[21] = target: T1, Histamine H3 receptor; assay: Inverse agonist activity at human histamine H3 receptor assessed as inhibition of R-alpha-methylhistamine-induced [35S]GTPgammaS binding; assay type: functional
[22] = Plasma protein binding in rat; assay type: ADME, cell-free; conditions: read-out: PPB
[23] = system: Rattus norvegicus; assay: Effect on sleep-awake cycle in EEG/EMG rat model assessed as wake promotion time at 0.1 mg/kg, ip after 4 hrs (reference value: 80 +/- 5 mins); assay type: functional; conditions: route intraperitoneal; procedure, shortened: as §4
[24] = system: Rattus norvegicus; assay: Effect on sleep-awake cycle in EEG/EMG rat model assessed as awake time at 30 mg/kg, ip after 4 hrs relative to control; assay type: functional; conditions: route intraperitoneal; procedure, shortened: as §4
[25] = Drug uptake in rat brain at 5 mg/kg, po measured after 6 hrs; assay type: ADME, organism-based; set-up: dose 5 mg/kg, route oral; conditions: read-out: Drug uptake
Procedure, shortened: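 Rats given 5 mg/kg po in 50% Tween 80, 40% propylene carbonate, 10% propylene glycol. Brain concentration determined 6 h after dosing.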

[26] = system: Rattus norvegicus; assay: Effect on sleep-awake cycle in EEG/EMG rat model assessed as wake promotion time at 30 mg/kg, ip after 4 hrs relative to control; assay type: functional; conditions: route intraperitoneal; procedure, shortened: as §4
[27] = Ratio drug uptake in brain to plasma of rat at 10 mg/kg, ip measured after 6 hrs; assay type: ADME, organism-based; set-up: dose 10 mg/kg, route intraperitoneal; conditions: read-out: BPR
[28] = system: Rattus norvegicus; assay: Effect on sleep-awake cycle in EEG/EMG rat model assessed as wake promotion at 10 mg/kg, ip after 2 hrs; assay type: functional; conditions: route intraperitoneal; procedure, shortened: as §4
[29] = species: Homo sapiens; assay: Selectivity for human histamine H3 receptor over human histamine H1 receptor; procedure, shortened: as §3
[30] = system: Rattus norvegicus; assay: Effect on sleep-awake cycle in EEG/EMG rat model assessed as awake time at 10 mg/kg, ip after 4 hrs relative to control; assay type: functional; conditions: route intraperitoneal; procedure, shortened: as §4
[31] = Plasma protein binding in dog; assay type: ADME, cell-free, Canis lupus familiaris; conditions: read-out: PPB
[32] = system: Rattus norvegicus; assay: Effect on sleep-awake cycle in EEG/EMG rat model assessed as wake promotion time at 0.3 mg/kg, ip after 4 hrs (reference value: 80 +/- 5 mins); assay type: functional; conditions: route intraperitoneal; procedure, shortened: as §4
[33] = Cmax in rat at 5 mg/kg, po; assay type: ADME, organism-based; set-up: dose 5 mg/kg, route oral; conditions: in vivo
[34] = Apparent permeability across human Caco2 cells; assay type: ADME, cell-based; conditions: Caco-2
[35] = system: Rattus norvegicus; assay: Effect on sleep-awake cycle in EEG/EMG rat model assessed as wake promotion time at 10 mg/kg, ip after 4 hrs relative to control; assay type: functional; conditions: route intraperitoneal; procedure, shortened: as §4
[36] = Half life in dog liver microsomes; assay type: ADME, Canis lupus familiaris, Microsome
[37] = system: Rattus norvegicus; assay: Effect on sleep-awake cycle in ip dosed EEG/EMG rat model assessed as wake promotion after 4 hrs; assay type: functional, organism-based; procedure, shortened: as §4
[38] = Half life in monkey liver microsomes; assay type: ADME, Macaca mulatta, Microsome; conditions: rhesus monkey
[39] = system: Rattus norvegicus; assay: Effect on sleep-awake cycle in EEG/EMG rat model assessed as sleep rebound at 0.1 to 30 mg/kg, ip; assay type: functional, organism-based; procedure, shortened: as §4
[40] = system: Rattus norvegicus; assay: Effect on sleep-awake cycle in EEG/EMG rat model assessed as wake promotion at 0.1 to 1 mg/kg, ip after 4 hrs relative to control; assay type: functional; conditions: dose mg/kg 0.1-1; route intraperitoneal; procedure, shortened: as §4
[41] = Volume of distribution in rat at 1 mg/kg, iv; assay type: ADME, organism-based; set-up: dose 1 mg/kg, route intravenous; conditions: in vivo; procedure, shortened: as §2
[42] = species: Homo sapiens; assay: Selectivity for human histamine H3 receptor over human histamine H2 receptor; procedure, shortened: as §3
[43] = target: Histamine H4 receptor (Homo sapiens) (UniProt Q9H3N8); assay: Inhibition of human histamine H4 receptor at 10 uM
[44] = Aqueous solubility of the compound at pH 2; assay type: physicochemical; conditions: aqueous medium
[45] = target: Histamine H1 receptor (Homo sapiens) (UniProt P35367); assay: Inhibition of human histamine H1 receptor at 10 uM
[46] = Aqueous solubility of the compound at pH 7.4; assay type: physicochemical; conditions: aqueous medium
[47] = target: Histamine H2 receptor (Homo sapiens) (UniProt P25021); assay: Inhibition of human histamine H2 receptor at 10 uM
Sequence of Histamine H2 receptor (Homo sapiens) (P25021 whole entry): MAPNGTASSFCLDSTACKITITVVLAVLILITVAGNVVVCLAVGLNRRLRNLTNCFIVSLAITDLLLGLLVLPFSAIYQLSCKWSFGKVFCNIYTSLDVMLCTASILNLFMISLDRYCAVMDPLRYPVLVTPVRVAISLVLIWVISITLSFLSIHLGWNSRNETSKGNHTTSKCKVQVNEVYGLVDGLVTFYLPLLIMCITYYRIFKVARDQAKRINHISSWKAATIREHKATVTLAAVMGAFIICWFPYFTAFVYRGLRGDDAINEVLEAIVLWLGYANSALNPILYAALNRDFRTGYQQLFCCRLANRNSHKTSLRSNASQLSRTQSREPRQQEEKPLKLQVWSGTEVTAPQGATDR

Sequence of Voltage-gated inwardly rectifying potassium channel KCNH2 (Q12809 whole entry): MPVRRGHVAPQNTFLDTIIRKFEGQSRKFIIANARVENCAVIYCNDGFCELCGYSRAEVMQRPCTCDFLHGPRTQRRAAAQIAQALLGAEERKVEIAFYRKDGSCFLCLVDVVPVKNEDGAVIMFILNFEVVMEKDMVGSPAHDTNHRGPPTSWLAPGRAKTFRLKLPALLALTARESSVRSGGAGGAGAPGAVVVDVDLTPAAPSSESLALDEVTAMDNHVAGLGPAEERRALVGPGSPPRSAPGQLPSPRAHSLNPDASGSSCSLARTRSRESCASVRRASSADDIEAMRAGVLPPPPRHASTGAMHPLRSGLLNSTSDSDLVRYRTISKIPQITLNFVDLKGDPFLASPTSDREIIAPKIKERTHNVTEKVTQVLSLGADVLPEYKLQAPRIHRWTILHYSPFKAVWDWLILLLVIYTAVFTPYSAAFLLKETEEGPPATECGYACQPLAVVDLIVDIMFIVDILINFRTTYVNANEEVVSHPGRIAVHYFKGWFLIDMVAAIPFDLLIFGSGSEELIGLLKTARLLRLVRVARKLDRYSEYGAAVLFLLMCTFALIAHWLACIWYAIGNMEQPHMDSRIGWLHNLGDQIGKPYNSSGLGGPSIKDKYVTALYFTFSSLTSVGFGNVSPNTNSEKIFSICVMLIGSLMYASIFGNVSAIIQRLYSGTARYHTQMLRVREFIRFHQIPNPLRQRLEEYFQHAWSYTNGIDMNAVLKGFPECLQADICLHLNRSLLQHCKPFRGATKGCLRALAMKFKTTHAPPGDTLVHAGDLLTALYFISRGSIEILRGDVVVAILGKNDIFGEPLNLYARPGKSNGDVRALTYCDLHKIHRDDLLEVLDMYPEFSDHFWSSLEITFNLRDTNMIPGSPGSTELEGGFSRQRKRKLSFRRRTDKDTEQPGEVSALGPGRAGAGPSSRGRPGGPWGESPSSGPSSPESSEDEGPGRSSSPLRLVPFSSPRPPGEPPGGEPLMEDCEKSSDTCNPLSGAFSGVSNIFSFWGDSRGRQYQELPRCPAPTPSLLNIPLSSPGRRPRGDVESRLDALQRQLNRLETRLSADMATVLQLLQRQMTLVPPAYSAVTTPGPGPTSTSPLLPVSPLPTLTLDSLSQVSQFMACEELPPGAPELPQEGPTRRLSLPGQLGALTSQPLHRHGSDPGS
Sequence of Histamine H3 receptor (Rattus norvegicus, UniProt Q9QYN8) (Q9QYN8 whole entry): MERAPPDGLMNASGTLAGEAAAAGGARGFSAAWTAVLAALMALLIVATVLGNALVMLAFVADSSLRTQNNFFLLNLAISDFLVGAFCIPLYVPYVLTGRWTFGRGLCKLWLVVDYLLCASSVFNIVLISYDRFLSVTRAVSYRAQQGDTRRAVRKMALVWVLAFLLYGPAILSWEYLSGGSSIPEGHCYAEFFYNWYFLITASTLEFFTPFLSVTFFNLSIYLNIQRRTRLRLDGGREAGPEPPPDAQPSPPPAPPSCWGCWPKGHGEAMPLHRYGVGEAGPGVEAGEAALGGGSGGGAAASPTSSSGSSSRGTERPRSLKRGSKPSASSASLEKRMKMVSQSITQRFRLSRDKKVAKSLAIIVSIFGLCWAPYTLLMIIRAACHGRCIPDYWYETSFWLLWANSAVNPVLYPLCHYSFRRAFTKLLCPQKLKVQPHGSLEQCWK

`O=c1ccc(-c2ccc(OC3CCN(C4CCC4)CC3)nc2)n[nH]1` showed an IC50 [1] of 9 µM, a Ki [2] of 0.019 µM and a bioavailability [3] of 21%. It also gave a Ki [4] of 0.0063 µM.

Work on `CC1(C)CC(c2ccc(OC3CCN(C4CCC4)CC3)cc2)=NNC1=O` yielded a half-life [5] of 114 min, an IC50 [1] of 21 µM and a half-life [6] greater than 40 min. It also gave a Ki [2] of 0.0044 µM, a bioavailability [3] of 33% and a Selectivity ratio [7] greater than 1000. It also gave a Time [8] of 196 min, an IC50 [9] greater than 30 µM and a clearance [10] of 1.08 L/h/kg. The IC50 [11] was greater than 30 µM, the Activity [12] was “Active” and the Ki [4] was 0.0027 µM. It also gave a Time [13] of 116 min, an IC50 [14] greater than 30 µM and an ED50 [15] of 0.14 mg/kg. The inhibition [15] was “Dose-dependent effect”, the IC50 [16] was greater than 30 µM and the half-life [17] was greater than 40 min. It also gave a fraction unbound [18] of 0.5, an IC50 [19] greater than 30 µM and an inhibition [20] of 8%. For the same compound, the EC50 [21] was 0.0008 µM, the fraction unbound [22] was 0.5 and the Time [23] was 115 min. The Activity [24] was 98%, the concentration at 6 h [25] was 2.1 µM and the Activity [26] was 193%. It also gave a Kp at 6 h [27] of 4, an Activity [28] of 90% and a Selectivity ratio [29] greater than 1000. The Activity [30] was 84%, the fraction unbound [31] was 0.5 and the Time [32] was 122 min. The Cmax [33] was 0.27 µg/mL, the Papp [34] was 270 nm/s and the Activity [35] was 152%. For the same compound, the half-life [36] was greater than 40 min, the Activity [37] was “Dose-dependent effect” and the half-life [38] was greater than 40 min. The Activity [39] was “inactive”, the Activity [40] was 45% and the Vd [41] was 3.1 L/kg. It also gave a Selectivity ratio [42] greater than 1000.

Compound `Cn1nc(-c2ccc(OC3CCN(C4CCC4)CC3)cc2)ccc1=O` has a Ki [2] of 0.0031 µM and a Ki [4] of 0.0024 µM.

Compound `CC1(C)CC(c2ccc(OC3CCN(C4CCC4)CC3)nc2)=NNC1=O` has a Ki [2] of 0.028 µM and a Ki [4] of 0.012 µM.

`CC(C)n1nc(-c2ccc(OC3CCN(C4CCC4)CC3)nc2)ccc1=O` gave a Ki [2] of 0.0094 µM and a Ki [4] of 0.0065 µM.

With `O=c1ccc(-c2ccc(OC3CCN(C4CCC4)CC3)cc2)n[nH]1` the half-life [5] was 138 min, the inhibition [43] was less than 10% and the IC50 [1] was 8 µM. It also gave a half-life [6] greater than 40 min, a Ki [2] of 0.0022 µM and a solubility [44] greater than 1 mg/mL. The bioavailability [3] was 35%, the IC50 [9] was greater than 30 µM and the clearance [10] was 0.78 L/h/kg. The inhibition [45] was less than 10%, the IC50 [11] was greater than 30 µM and the Ki [4] was 0.0019 µM. It also gave an IC50 [14] greater than 30 µM, an IC50 [16] greater than 30 µM and a half-life [17] greater than 40 min. The solubility [46] was greater than 1 mg/mL, the IC50 [19] was greater than 30 µM and the inhibition [20] was 63%. The EC50 [21] was 0.0011 µM, the concentration at 6 h [25] was 1.4 µM and the Kp at 6 h [27] was 1.9. For the same compound, the inhibition [47] was less than 10%, the Cmax [33] was 0.441 µg/mL and the Papp [34] was 165 nm/s. For the same compound, the half-life [36] was greater than 40 min, the half-life [38] was greater than 40 min and the Vd [41] was 2.5 L/kg.

For `Cc1cc(=O)[nH]nc1-c1ccc(OC2CCN(C3CCC3)CC2)cc1`, the Ki [2] was 0.0063 µM and the Ki [4] was 0.0044 µM.

`C[C@@H]1CC(=O)NN=C1c1ccc(OC2CCN(C3CCC3)CC2)cc1` gave a Ki [2] of 0.0096 µM.

Work on `O=c1ccc(-c2ccc(OC3CCN(C4CCC4)CC3)nc2)nn1-c1ccccn1` yielded a Ki [2] of 0.082 µM and a Ki [4] of 0.034 µM.

`Cn1nc(-c2ccc(OC3CCNCC3)cc2)ccc1=O` gave a Ki [2] greater than 1 µM and a Ki [4] of 0.695 µM.
